{"data": "Results collected from several papers", "target": "Mitotic checkpoint serine/threonine-protein kinase BUB1 (BUB1, Homo sapiens, UniProt O43683)"}
{"SMILES": "C[C@@H]1CCN(c2nccc(-c3cnn4ncccc34)n2)C1", "assay": "binding", "conditions": "1 µM", "remaining binding [%]": 71}
{"SMILES": "c1cncc(-c2cccc(Nc3nccc(NC4CCCCC4)n3)c2)c1", "assay": "binding, competition with immobilised ligand", "conditions": "10 µM", "remaining binding [%]": 59}
{"SMILES": "Cc1cnc(Nc2ccc(C(=O)N3CCC(N4CCCC4)CC3)cc2)nc1-c1cc2ccccc2s1", "assay": "binding, competition with immobilised ligand", "conditions": "1 µM", "remaining binding [%]": 39}
{"SMILES": "COc1ccnn2ncc(-c3ccnc(N(C)C)n3)c12", "assay": "binding", "conditions": "1 µM", "remaining binding [%]": 96}
{"SMILES": "CC(=O)C1=C(C)N(c2cccc(C(F)(F)F)c2)C(=O)N[C@@H]1c1ccc(C#N)nc1", "assay": "cell-free assay, competition with immobilised ligand", "conditions": "1 µM", "remaining binding [%]": 100}
{"SMILES": "O=C(NCC1CCOCC1)c1n[nH]cc1NC(=O)c1c(F)cccc1F", "assay": "binding, competition with immobilised ligand", "conditions": "1 µM", "remaining binding [%]": 71}
{"SMILES": "C[C@@H](c1ccc(-n2cnc3c(N)ncnc32)cc1)N1CCc2nn(C)c(Cc3ccccc3)c2C1=O", "assay": "binding, competition with immobilised ligand", "conditions": "0.1 µM", "remaining binding [%]": 91}
{"SMILES": "c1cnn2ncc(-c3ccnc(N4CCC45COC5)n3)c2c1", "assay": "binding", "conditions": "1 µM", "remaining binding [%]": 46}
{"SMILES": "C[C@@]1(Cc2ccc(C#N)cc2)C(=O)N(c2cc(Cl)cc(Cl)c2)c2ncc(C(=O)NC3(c4nc(C5CCC5)no4)CC3)n21", "assay": "cell-free assay, competition with immobilised ligand", "conditions": "1 µM", "remaining binding [%]": 100}
{"SMILES": "CN(C)c1ncc(F)c(-c2cnn3ncccc23)n1", "assay": "binding", "conditions": "1 µM", "remaining binding [%]": 100}
{"SMILES": "COc1cnc(Nc2cccc(S(N)(=O)=O)c2)nc1N1CCN(c2ccccc2)C(=O)C1", "assay": "binding, competition with immobilised ligand", "conditions": "1 µM", "remaining binding [%]": 79}
{"SMILES": "CCOCCn1cc(C(=O)Nc2ccc(-n3nc(-c4cccnc4)cc3C(F)(F)F)cn2)ccc1=O", "assay": "cell-free assay, competition with immobilised ligand", "conditions": "1 µM", "remaining binding [%]": 79}
{"SMILES": "Cc1cnn2ncc(-c3ccnc(N(C)C)n3)c2c1", "assay": "binding", "conditions": "1 µM", "remaining binding [%]": 63}
{"SMILES": "O=C(c1ccc(Nc2nccc(-c3cc4ccccc4s3)n2)cc1)N1CCC(N2CCCC2)CC1", "assay": "binding, competition with immobilised ligand", "conditions": "1 µM", "remaining binding [%]": 45}
{"SMILES": "CS(=O)(=O)N1CCCC(NC(=O)[C@H](CCC2CCCCC2)NC(=O)c2ccc(CNc3ncnc4c3nnn4-c3ccccc3)cc2)C1 (stereo partly shown)", "assay": "cell-free assay, competition with immobilised ligand", "conditions": "0.1 µM", "remaining binding [%]": 100}
{"SMILES": "O=C(NCCCN1CCOCC1)c1ccc(Nc2nccc(-c3cc4ccccc4s3)n2)cc1", "assay": "binding, competition with immobilised ligand", "conditions": "1 µM", "remaining binding [%]": 72}
{"SMILES": "CN(C)CC#Cc1ccc(OCCCc2sc(N3CCc4cccc(C(=O)Nc5nc6ccccc6s5)c4C3)nc2C(=O)O)c(F)c1", "assay": "cell-free assay, competition with immobilised ligand", "conditions": "1 µM", "remaining binding [%]": 81}
{"SMILES": "CC1CCCN1c1nccc(-c2cnn3ncccc23)n1 (stereo not shown)", "assay": "binding", "conditions": "1 µM", "remaining binding [%]": 100}
{"SMILES": "CCCCN(CCCC)C(=O)CN1C[C@H](c2cc(OC)c3c(c2)OCO3)[C@@H](C(=O)O)[C@@H]1CC(C)(C)CCC", "assay": "cell-free assay, competition with immobilised ligand", "conditions": "1 µM", "remaining binding [%]": 75.4}
{"SMILES": "FC(F)(F)Oc1cccc(-c2cnc3ccc(-c4ccncc4)nn23)c1", "assay": "cell-free assay, competition with immobilised ligand", "conditions": "5 µM", "remaining binding [%]": 13}
{"SMILES": "COc1cc(-c2cn(C3CCc4c(F)cccc4N(CC(F)(F)F)C3=O)nn2)ccc1-n1cnc(C)c1 (stereo not shown)", "assay": "cell-free assay, competition with immobilised ligand", "conditions": "1 µM", "remaining binding [%]": 100}
{"SMILES": "N[C@H]1CCN(c2nccc(-c3cnn4ncccc34)n2)C1", "assay": "binding", "conditions": "1 µM", "remaining binding [%]": 97}
